Source: PubChem BioAssay (several laboratories)
Rows were chosen to be rich in hits. Some 4% of all compounds tested hit in one or more screens of this group.
Exocytosis inh = lytic granule exocytosis inhibition; TALL-104 LAMP-1 surface exposure, flow cytometry; cells stimulated with thapsigargin and PMA; inhibition, % at 10 µM; actives 0.66% (n = 360,000); AID 651702;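 active = inhibition above about 55%, limit read from the data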
UPR XBP1 act = activators of adaptive arm of unfolded protein response (XBP1) | actives 0.33% (n = 330,000) | activation, % at 20 µM | CHO-XBP1 luciferase reporter, IRE1-XBP1 UPR activation, luminescence; percent of tunicamycin response, DMSO as zero;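 active = versus positive control, 20 µM dose yields 30% or more activation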
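assay system = CHO-XBP1 luciferase reporter cells | amount = 1000 cells/well | buffer or medium = F12 plus 10% FBS | compound dosing = single point, 20 µM final compound, 1% DMSO | incubation = 16-18 h cell attachment at 37 °C, then 6 h compound exposure | detection = Steady-Glo luminescence read | controls = tunicamycin 10 µg/mL and vehicle-only wells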
Mdm2-MdmX inh = inhibitors of human Mdm2/MdmX interaction; SaOS-2 split-luciferase Mdm2/MdmX complementation, luminescence; inhibition, % at 8 µM; actives 3% (n = 330,000);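 active = inhibition of at least 50% at 8 µM in the primary screen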
UPR CHOP act = activators of apoptotic arm of unfolded protein response (CHOP); CHO-CHOP luciferase reporter, UPR activation, luminescence; percent of tunicamycin response over DMSO baseline; actives 0.34% (n = 330,000); activation, % at 10 µM;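 active = at 10 µM dose, activation of 40% or more, normalized to positive control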
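assay system = CHO CHOP reporter cells | amount = 500 CHO-CHOP cells per well | buffer or medium = F12 with 10% FBS | incubation = 16-18 h cell attachment, then 6 h compound exposure, 37 °C | detection = luminescence read with Steady-Glo | read-out = percent activation relative to tunicamycin control | controls = tunicamycin high control, DMSO low control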
ABHD5 PLIN5 PPI = ABHD5-PLIN5 protein interaction inhibition. Q00G26+Q8WTS1. Split G. princeps luciferase complementation, luminescence, 4 h. inhibition, % at 4 µM. actives 0.78% (n = 360,000);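 active = inhibition above the mean inhibition across every tested compound plus 3 SD, cut at about 22% in these data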
UPR CHOP confirm = apoptotic UPR (CHOP) activation, confirmed. shares compounds with UPR CHOP act. CHO-CHOP cells, CHOP-luciferase reporter luminescence; percent of tunicamycin response, DMSO as zero. activation, % at 10 µM. actives 64% (n = 1,000). AID 463112; in the data active = activation above about 33%
XBP1 UPR conf = confirmation of adaptive unfolded protein response (XBP1) activators | shares compounds with UPR XBP1 act | CHO-XBP1 IRE1-XBP1 luciferase reporter, luminescence | activation, % at 20 µM | actives 63% (n = 1,000);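 active = reporter signal at least 30% of the positive control's activation in two or more of four replicate wells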
Mdm2 MdmX conf = human Mdm2/MdmX binding inhibition, confirmed; inhibition, % at 8 µM; AID 489028; actives 55% (n = 10,000); luminescent assay; shares compounds with Mdm2-MdmX inh; in the data active = inhibition above about 40%
FLuc counter = counter-screen for Mdm2/MdmX inhibitors: full-length luciferase. shares compounds with Mdm2-MdmX inh. SaOS-2 full-length luciferase counterscreen, luminescence. inhibition, % at 8 µM. actives 77% (n = 6,200). AID 504607;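 active = mean inhibition at 8 µM reaching about 37%, which flags the compound as non-specific, limit read from the data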;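 note: p53-null SaOS-2 cells with luciferase driven by a doxycycline-inducible promoter; compound on cells about two nights before reading with doxycycline added after day one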
Large screens that a line does not name were inactive (follow-up assays come after a bar, where shown).

COc1cc(-c2nnc(-c3cccs3)o2)cc(OC)c1OC	none
Cc1ccccc1OCCNC(=O)c1ccco1	none
O=C(CCl)Nc1cc(S(=O)(=O)N2CCCCCC2)ccc1Cl	Mdm2-MdmX inh 92, UPR CHOP act 83 | UPR CHOP confirm 70 | Mdm2 MdmX conf inactive | FLuc counter 50
C/C(=N\NC(=O)c1ccc(Cl)cc1)c1ccccn1	Mdm2-MdmX inh 96, UPR CHOP act 407 | UPR CHOP confirm 403 | Mdm2 MdmX conf inactive
CCOc1ccc(-n2c(C)cc(C(=O)CCl)c2C)cc1	UPR XBP1 act 70, Mdm2-MdmX inh 94, UPR CHOP act 244 | UPR CHOP confirm 621 | XBP1 UPR conf 202 | Mdm2 MdmX conf 55 | FLuc counter 88
CC1(C)CC(=O)C=C(c2ccc(COC(=O)c3ccccc3)cc2)C1=O	none (no result: UPR XBP1 act, Mdm2-MdmX inh, UPR CHOP act)
CC(=O)N1c2ccccc2S(=O)(=O)c2ccccc21	none
Oc1csc(Cc2nc(-c3ccc(Br)cc3)cs2)n1	none
CCOC(=O)c1cc(=O)c2ccc(OCC(=O)Nc3ccccc3)cc2o1	none
COc1cc(OC)cc(C(=O)NC(=S)Nc2cc3oc4ccccc4c3cc2OC)c1	Mdm2-MdmX inh 72, UPR CHOP act 101 | UPR CHOP confirm 74 | Mdm2 MdmX conf inactive
Cc1ccc(C)c(NC(=O)/C(C#N)=C/c2cn(CC(=O)NCc3ccco3)c3ccccc23)c1	UPR XBP1 act 224, Mdm2-MdmX inh 92, UPR CHOP act 111 | UPR CHOP confirm 51 | XBP1 UPR conf inactive | Mdm2 MdmX conf 78 | FLuc counter 89
OCCNc1nc(Nc2ccc(Br)cc2)nc2ccccc12	UPR XBP1 act 41, Mdm2-MdmX inh 70, UPR CHOP act 76 (no result: Exocytosis inh, ABHD5 PLIN5 PPI) | UPR CHOP confirm 60 | XBP1 UPR conf 46 | Mdm2 MdmX conf 55 | FLuc counter 67
Cc1cccc(OCC(=O)NNc2c3ccccc3nc3ccccc23)c1	none
COc1ccc(Cl)cc1C(=O)CSc1nnnn1C1CCCC1	none
CCSc1cc(N2CCCC2)nc(-c2ccccc2)n1	none
COc1ccc(-c2ccc3c(c2)S(=O)(=O)c2cccc(C(=O)NCc4cc(C)oc4C(F)(F)F)c2C3=O)cc1OC	none
CCOc1ncccc1C(=O)Nc1ccccc1F	none
CCOC(=O)c1c(C)[nH]c(C(=O)/C(C#N)=C/c2ccc(OC(F)F)c(OC)c2)c1C	none
CC(C)(C)OC(=O)N1CCC(C(=O)Nc2ccc(C(=O)NCCc3ccccc3)cc2)CC1	none (no result: UPR XBP1 act, Mdm2-MdmX inh, UPR CHOP act)
COC(=O)C(=Cc1ccc(OCc2ccc([N+](=O)[O-])cc2)c(OC)c1)C(=O)OC	Mdm2-MdmX inh 92, UPR CHOP act 334 | UPR CHOP confirm 106 | Mdm2 MdmX conf inactive
Cc1cc(NC(=O)CS(=O)(=O)c2cn(Cc3ccc(F)cc3)c3ccccc23)no1	none
C[C@H](CO)N1C[C@H](C)[C@H](CN(C)C(=O)c2ccccc2)OCc2cnnn2CCCC1=O	none (no result: UPR XBP1 act, Mdm2-MdmX inh, UPR CHOP act)
CC1=NOC(=O)/C1=C\c1ccc(-c2ccc(Cl)cc2Cl)o1	Exocytosis inh 96, Mdm2-MdmX inh 64, UPR CHOP act 106 | UPR CHOP confirm 110 | Mdm2 MdmX conf inactive
O=C(/C=C/c1ccco1)NC(=S)Nc1ccc(O)c(-c2nc3ccccc3s2)c1	UPR XBP1 act 153, Mdm2-MdmX inh 77, UPR CHOP act 106 | UPR CHOP confirm 86 | XBP1 UPR conf 287 | Mdm2 MdmX conf inactive | FLuc counter 72
c1ccc(-c2nc(NCc3ccco3)c3ccccc3n2)nc1	Mdm2-MdmX inh 65, UPR CHOP act 67 | UPR CHOP confirm inactive | Mdm2 MdmX conf inactive
CN(C)C(=O)CSc1cccc2cccnc12	Mdm2-MdmX inh 70, UPR CHOP act 214 | UPR CHOP confirm 205 | Mdm2 MdmX conf inactive
O=C(Nc1ccncc1)C1CC(=O)N(c2ccc(F)cc2)C1 (centres undefined)	none
CC(=O)OCC1=C(C(=O)O)N2C(=O)[C@@H](NC(=O)CSc3ccncc3)[C@H]2SC1	none
C/C(=N\NC(=O)COc1ccccc1-c1ccccc1)c1ccccn1	Mdm2-MdmX inh 86, UPR CHOP act 105 | UPR CHOP confirm 205 | Mdm2 MdmX conf 72 | FLuc counter 51
CCCCN=C1SC(C(=O)Nc2sc3c(c2C(=O)OC)CCC3)C(N)=C1C(=O)N1CCOCC1 (centres undefined)	UPR XBP1 act 166, Mdm2-MdmX inh 66, UPR CHOP act 109 | UPR CHOP confirm inactive | XBP1 UPR conf inactive | Mdm2 MdmX conf inactive
CCOC(=O)C(=Cc1ccc(OCc2ccc([N+](=O)[O-])cc2)c(OC)c1)C(=O)OCC	Mdm2-MdmX inh 99, UPR CHOP act 219 | UPR CHOP confirm 247 | Mdm2 MdmX conf inactive
CCN(CC)c1ccc(C(=O)OCC(=O)Nc2cc3oc4ccccc4c3cc2OC)cc1	UPR XBP1 act 178, Mdm2-MdmX inh 51, UPR CHOP act 55 | UPR CHOP confirm inactive | XBP1 UPR conf 121 | Mdm2 MdmX conf inactive
COC(=O)c1ccc(-n2c(C)cc(C(=O)CCl)c2C)cc1	UPR XBP1 act 74, Mdm2-MdmX inh 94, UPR CHOP act 502 | UPR CHOP confirm 268 | XBP1 UPR conf inactive | Mdm2 MdmX conf 62 | FLuc counter 58
Cc1cc(Cl)ccc1NC(=O)Nc1c(C)n(-c2ccccc2)c(=O)n1C	none
COc1ccc(-c2[nH]n(-c3ccc([N+](=O)[O-])cc3)c(=O)c2C=NCc2ccc(F)cc2)cc1	UPR XBP1 act 53, Mdm2-MdmX inh 80, UPR CHOP act 42 | UPR CHOP confirm inactive | XBP1 UPR conf inactive | Mdm2 MdmX conf inactive
Brc1ccc(-c2nnc3ccc(N4CCN(c5ccccc5)CC4)nn23)cc1	UPR XBP1 act 47, Mdm2-MdmX inh 100, UPR CHOP act 54 | UPR CHOP confirm inactive | XBP1 UPR conf inactive | Mdm2 MdmX conf 45 | FLuc counter 77
Cc1ccc(NC(=O)/C(C#N)=C/c2cn(CC(=O)NCc3ccco3)c3ccccc23)cc1C	UPR XBP1 act 235, Mdm2-MdmX inh 68, UPR CHOP act 124 | UPR CHOP confirm inactive | XBP1 UPR conf inactive | Mdm2 MdmX conf 50 | FLuc counter 75
